Data: ChEMBL document CHEMBL5252546, “Salutaxel, a Conjugate of Docetaxel and a Muramyl Dipeptide (MDP) Analogue, Acts as Multifunctional Prodrug That Inhibits Tumor Growth and Metastasis” (J Med Chem, 2018)
Activity calls are given as the source filed them. The rule behind the calls is not given here.

What was measured:
[1] = Cmax in Beagle dog at 4 mg/kg,iv measured upto 24 hrs; type: ADME, organism-based, Canis lupus familiaris; design: dose 4 mg/kg, time < 24 hrs, route iv; conditions: in vivo
How it was run: (§1)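 Beagle dogs were given a single iv infusion at 1, 2 or 4 mg/kg. Plasma parent drug and released docetaxel were followed over time. Cmax, Tmax, AUC, MRT, t1/2, CL and Vss were reported by sex and for all dogs combined.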

[2] = Toxicity in BALB/c mouse xenografted with human NCI-H1975 cells assessed as side effects at 10 mg/kg,iv administrated once per week for 3 weeks; type: organism-based; conditions: in vivo, 504 h
[3] = Stability in rat plasma assessed as compound remaining at 40 uM incubated for 6 hrs; type: ADME, cell-free
[4] = Clearance in male Beagle dog at 1 mg/kg,iv measured upto 24 hrs; type: ADME, organism-based, Canis lupus familiaris; conditions: in vivo; how it was run: as §1
[5] = system: 4T1; test: Antitumor activity against mouse 4T1 cells implanted in BALB/c mouse assessed as decrease in neutrophil in peripheral blood at 20 mg/kg,iv administrated qd for 2 days by blood smear staining microscopic analysis; type: functional, organism-based; conditions: time 2.0 day
How it was run: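 Day 19 after 4T1 implantation, mice randomised into five groups; iv vehicle or 20 mg/kg plus ip C12-iE-DAP (50 μg/mouse) and MDP (100 μg/mouse) once daily for 2 days; blood taken 6 h later; neutrophils/leukocytes counted on stained blood smears at 1000× light microscopy.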

[6] = AUC (0-infinity) in rat at 2 mg/kg,iv measured upto 24 hrs; type: ADME, organism-based; design: dose 2 mg/kg, time < 24 hrs, route iv; conditions: in vivo
How it was run: (§2)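 Single iv dose: rats 2, 4 or 8 mg/kg by intravenous injection; Beagle dogs 1, 2 or 4 mg/kg by intravenous infusion. Plasma concentration–time data were analysed by sex and pooled. Reported parameters: Cmax, Tmax, AUC0−t, AUC0−∞, MRT0−∞, t1/2, CL, Vss, given as mean ± SD.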

[7] = system: HT-29; test: Antiproliferative activity against human HT-29 cells assessed inhibition of cell growth incubated for 72 hrs by SRB assay; type: functional, cell-based; conditions: HT-29, 72 h
[8] = Half life in Beagle dog at 1 mg/kg,iv measured upto 24 hrs; type: ADME, organism-based, Canis lupus familiaris; conditions: in vivo
[9] = Prodrug conversion in mouse tumor implanted with mouse 4T1 cells assessed as Tmax of docetaxel at 4 mg/kg,iv measured upto 72 hrs; type: ADME, organism-based, Neoplasm; conditions: in vivo
[10] = Clearance in male rat at 2 mg/kg,iv measured upto 24 hrs; type: ADME, organism-based; conditions: in vivo
How it was run: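 Rats were given a single iv injection at 2, 4 or 8 mg/kg. Plasma parent drug and released docetaxel were followed over time. Cmax, Tmax, AUC, MRT, t1/2, CL and Vss were reported for males, females and all animals combined.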

[11] = Drug metabolism in rat urine assessed as metabolite docetaxel formation at 4 mg/kg,iv measured after 24 hrs; type: ADME, organism-based; conditions: in vivo
[12] = Toxicity in Beagle dog assessed as decrease in blood pressure at 1 to 4 mg/kg,iv measured after 1 to 4 hrs; type: organism-based, Canis lupus familiaris; conditions: in vivo, dose lower 1 mg/kg, time lower 1 hrs, dose upper 4 mg/kg, time upper 4 hrs
[13] = Prodrug conversion in mouse plasma implanted with mouse 4T1 cells assessed as Cmax of docetaxel at 4 mg/kg,iv measured upto 72 hrs; type: ADME, organism-based; design: dose 4 mg/kg, time < 72 hrs, route iv; conditions: in vivo
[14] = target: Cytochrome P450 1A (Homo sapiens, UniProt P04798+P05177); test: Inhibition of CYP1A in human liver microsomes using probe substrate at 0.1 to 100 uM in presence of NADPH; type: ADME, Microsome; conditions: dose 0.1-100 µM
[15] = Toxicity in BALB/c mouse xenografted with mouse 4T1 cells assessed as decrease in body weight at 10 mg/kg,iv administrated once per week for 4 weeks; type: organism-based; conditions: in vivo, 672 h
[16] = MRT (0 to infinity) in male Beagle dog at 2 mg/kg,iv measured upto 24 hrs; type: ADME, organism-based, Canis lupus familiaris; conditions: in vivo
[17] = Prodrug conversion in mouse tumor implanted with mouse 4T1 cells assessed as half life of docetaxel at 4 mg/kg,iv measured upto 72 hrs; type: ADME, organism-based, Neoplasm; conditions: in vivo
[18] = Clearance in female Beagle dog at 1 mg/kg,iv measured upto 24 hrs; type: ADME, organism-based, Canis lupus familiaris; conditions: in vivo; how it was run: as §1
[19] = Cmax in female Beagle dog at 1 mg/kg,iv measured upto 24 hrs; type: ADME, organism-based, Canis lupus familiaris; design: dose 1 mg/kg, time < 24 hrs, route iv; conditions: in vivo; how it was run: as §1
[20] = MRT (0 to infinity) in Beagle dog at 4 mg/kg,iv measured upto 24 hrs; type: ADME, organism-based, Canis lupus familiaris; conditions: in vivo
[21] = system: MCF7; test: Antiproliferative activity against human MCF7 cells assessed inhibition of cell growth incubated for 72 hrs by SRB assay; type: functional, cell-based; conditions: MCF7, 72 h
[22] = Prodrug conversion in mouse tumor implanted with mouse 4T1 cells assessed as Cmax of docetaxel at 4 mg/kg,iv measured upto 72 hrs; type: ADME, organism-based, Neoplasm; design: time < 72 hrs, dose 4 mg/kg, route iv; conditions: in vivo
[23] = Half life in male Beagle dog at 2 mg/kg,iv measured upto 24 hrs; type: ADME, organism-based, Canis lupus familiaris; conditions: in vivo
[24] = Drug metabolism in rat urine assessed as metabolite MDA-205 formation at 4 mg/kg,iv measured after 24 hrs; type: ADME, organism-based; conditions: in vivo
[25] = Half life in female rat at 4 mg/kg,iv measured upto 24 hrs; type: ADME, organism-based; conditions: in vivo
[26] = Stability in monkey plasma assessed as compound remaining at 40 uM incubated for 6 hrs; type: ADME, cell-free, Macaca mulatta; conditions: rhesus monkey
[27] = Tmax in female Beagle dog at 4 mg/kg,iv measured upto 24 hrs; type: ADME, organism-based, Canis lupus familiaris; conditions: in vivo
[28] = Drug metabolism in rat plasma assessed as metabolite docetaxel formation at 4 mg/kg,iv measured after 24 hrs; type: ADME, organism-based; conditions: in vivo
[29] = Clearance in Beagle dog at 2 mg/kg,iv measured upto 24 hrs; type: ADME, organism-based, Canis lupus familiaris; conditions: in vivo; how it was run: as §1
[30] = Drug metabolism in rat feces assessed as metabolite MDA-205 formation at 4 mg/kg,iv measured after 24 hrs; type: ADME, organism-based; conditions: in vivo
[31] = MRT (0 to infinity) in female Beagle dog at 1 mg/kg,iv measured upto 24 hrs; type: ADME, organism-based, Canis lupus familiaris; conditions: in vivo
[32] = AUC (0-infinity) in male rat at 8 mg/kg,iv measured upto 24 hrs; type: ADME, organism-based; design: dose 8 mg/kg, time < 24 hrs, route iv; conditions: in vivo; how it was run: as §2
[33] = system: 4T1; test: Antitumor activity against mouse 4T1 cells xenografted with BALB/c mouse assessed as reduction lung metastatic nodules at 5.7 mg/kg,iv in presence of compound 5b administrated once per week for 4 weeks; type: functional, organism-based
How it was run: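 4T1 cells injected into mammary fat pads of BALB/c mice. Dosing iv once per week for 4 weeks, saline vehicle; single-agent arms were given alone or with the peptide component (5b or 6). Endpoints were body weight, tumour volume, tumour weight, lung metastatic nodule count and lung metastasis score. Mean ± SEM, n = 10; ANOVA and Student's t test.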

[34] = Toxicity in BALB/c mouse xenografted with human A549/Taxol cells assessed as body weight loss at 5.7 mg/kg,iv administrated once per week for 3 weeks; type: organism-based, A549/TR; conditions: in vivo, 504 h
How it was run: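 Nude BALB/c nu/nu mice received subcutaneous human tumour cells into the right flank. Dosing started at mean tumour volume of 100–120 mm3, iv once weekly for 3 weeks; the taxane arm was an equimolar control. Body weight and overt side effects were monitored. Mean ± SEM, n = 8.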

[35] = Drug concentration in plasma of Beagle dog at 1.14 mg/kg,iv measured upto 24 hrs; type: ADME, organism-based, Canis lupus familiaris; conditions: in vivo
How it was run: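 Taxane given as a single intravenous dose: 2.28 mg/kg to rats by injection and 1.14 mg/kg to Beagle dogs by infusion. Plasma concentrations were then measured.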

[36] = system: 4T1; test: Antitumor activity against mouse 4T1 cells implanted in BALB/c mouse assessed as decrease in serum MMP9 level at 5.7 mg/kg,iv administrated once per week for 4 weeks by ELISA; type: functional, organism-based
[37] = system: 4T1; test: Antitumor activity against mouse 4T1 cells implanted in BALB/c mouse assessed as decrease in serum MMP9 level at 5.7 mg/kg,iv administrated once per week for 4 weeks in presence of MDA-205 by ELISA; type: functional, organism-based

For `CC(=O)O[C@@]12CO[C@@H]1C[C@H](O)[C@@]1(C)C(=O)[C@H](O)C3=C(C)[C@@H](OC(=O)[C@H](OC(=O)CCC(=O)NCCCC[C@H](NC(=O)CC[C@@H](NC(=O)[C@H](C)NC(=O)/C=C/c4ccc(F)cc4Cl)C(N)=O)C(=O)O)[C@@H](NC(=O)OC(C)(C)C)c4ccccc4)C[C@@](O)([C@@H](OC(=O)c4ccccc4)[C@H]21)C3(C)C`, the Cmax [1] was 30100 ng/mL, the Activity [2] was “Non-Toxic” and the Stability [3] was “Stable”. The clearance [4] was 11.7 mL/min/kg, the Activity [5] was “Active” and the AUC(0-inf) [6] was 5230 ng·h/mL. It also gave an IC50 [7] of 16.3 nM, a half-life [8] of 21.3 min and a Tmax [9] of 30 min. For the same compound, the clearance [10] was 5.58 mL/min/kg, the Drug metabolism [11] was “Metabolite_Detected” and the Activity [12] was “Non-Toxic”. For the same compound, the Cmax [13] was 43.3 µM, the “inhibition (INH)” value [14] was “Not Active” and the Activity [15] was “Toxic”. For the same compound, the MRT inf [16] was 13.1 min, the t1/2 [17] was 59 h and the clearance [18] was 11.2 mL/min/kg. The Cmax [19] was 4020 ng/mL, the MRT inf [20] was 20.3 min and the IC50 [21] was 16.3 nM. The Cmax [22] was 2.39 µM, the half-life [23] was 30.2 min and the Drug metabolism [24] was “Metabolite_Detected”. The half-life [25] was 10.4 min, the Stability [26] was “Stable” and the Tmax [27] was 30 min. For the same compound, the Drug metabolism [28] was “Metabolite_Detected”, the clearance [29] was 6.08 mL/min/kg and the Drug metabolism [30] was “Metabolite_Detected”. The MRT inf [31] was 18.4 min and the AUC(0-inf) [32] was 52800 ng·h/mL.

In the case of `CC(=O)O[C@@]12CO[C@@H]1C[C@H](O)[C@@]1(C)C(=O)[C@H](O)C3=C(C)[C@@H](OC(=O)[C@H](O)[C@@H](NC(=O)OC(C)(C)C)c4ccccc4)C[C@@](O)([C@@H](OC(=O)c4ccccc4)[C@H]21)C3(C)C` [DOCETAXEL ANHYDROUS], the Activity [33] is reported as “inactive”, the Activity [34] is reported as “Non-Toxic” and the Drug uptake [35] is reported as 0.8%. For the same compound, the Activity [36] was “Active” and the Activity [37] was “Active”.
